This note sets out measurements from ChEMBL document CHEMBL4266010, “Synthesis, Biological Evaluation of Fluorescent 23-Hydroxybetulinic Acid Probes, and Their Cellular Localization Studies” (ACS Med Chem Lett, 2018).

By IC50 is commonly meant the concentration needed to halve the response being measured. A low value points to greater potency.

Structures are written as SMILES. Activity calls are given as the source filed them. No cut-off for these calls is given here.

Data set [1] is described as follows: Antiproliferative activity against HELF after 72 hrs by MTT assay. Also on record: species or system Homo sapiens. The method in brief:
(§1)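 MTT assay on B16F10 mouse skin melanoma, MCF-7 human breast cancer and Helf human embryonic lung fibroblast cells. Doxorubicin served as reference. Values are mean ± SD of three independent experiments.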

Another data set concerns MCF7. Briefly: Antiproliferative activity against human MCF7 cells after 72 hrs by MTT assay. It counts as functional, cell-based. The settings on record: MCF7, 72 h. The gist of the method: as §1
A general note: Formazan colour is commonly taken as a measure of viable cells.

Data set [2] concerns B16-F10. Briefly: Antiproliferative activity against mouse B16F10 cells after 72 hrs by MTT assay. It counts as functional, cell-based. The settings on record: B16-F10, 72 h. The method in brief: as §1
Data set [3] is described as follows: Drug uptake in mouse B16F10 cells up to 50 uM after 1 hr by fluorescence microscopic method. It counts as ADME, cell-based. The settings on record: b16-f10, 1 h. The gist of the method:
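Live B16F10 cells stained 1 h with the unconjugated coumarin dye at up to 50 μM as control. Intracellular fluorescence examined by microscopy.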

Data set [4] has as its system B16-F10. Briefly: Induction of mitochondrial membrane potential loss in mouse B16F10 cells at 15 uM after 48 hrs by JC-1 dye based flow cytometry (reference value: 1.79%). It counts as functional. The method in brief:
(§2)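 B16F10 cells incubated 48 h with parent acid (0, 7.5, 15, 30 μM) or probe (0, 1.5, 3.0, 6.0 μM), then stained with JC-1. Percentage of cells with collapsed mitochondrial membrane potential determined by flow cytometry.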

The subject of data set [5] is B16-F10. Nature of the data set: Induction of mitochondrial membrane potential loss in mouse B16F10 cells at 30 uM after 48 hrs by JC-1 dye based flow cytometry (reference value: 1.79%). It counts as functional. The method in brief:
as §2

Data set [6] relates to B16-F10. Nature of the data set: Induction of apoptosis in mouse B16F10 cells assessed as increase in Bax protein expression at 7.5 to 30 uM after 48 hrs by Western blot analysis. It counts as functional, cell-based. The method in brief:
(§3)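 B16F10 cells treated with parent acid (0, 7.5, 15, 30 μM) or probe (0, 1.5, 3.0, 6.0 μM). Bax, Bcl-2, cytochrome c, caspase 3 and caspase 9 detected by Western blot with GAPDH loading control. Band density normalized to GAPDH as relative expression. Values are mean ± SD of three independent experiments; P values for control vs treated.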
A general note: Immunoblotting shows a protein as a band on a membrane.

Data set [7] concerns B16-F10. Nature of the data set: Induction of apoptosis in mouse B16F10 cells assessed as decrease in Bcl2 protein expression at 7.5 to 30 uM after 48 hrs by Western blot analysis. It counts as functional, cell-based. The method in brief: as §3
Data set [8] has as its system B16-F10. Nature of the data set: Induction of apoptosis in mouse B16F10 cells assessed as increase in cytochrome-c protein expression at 7.5 to 30 uM after 48 hrs by Western blot analysis. It counts as functional, cell-based. The method in brief: as §3
The test system of data set [9] is B16-F10. Nature of the data set: Induction of apoptosis in mouse B16F10 cells assessed as increase in caspase-3 protein expression at 7.5 to 30 uM after 48 hrs by Western blot analysis. It counts as functional, cell-based. The gist of the method:
as §3

The test system of data set [10] is B16-F10. Nature of the data set: Induction of apoptosis in mouse B16F10 cells assessed as increase in caspase-9 protein expression at 7.5 to 30 uM after 48 hrs by Western blot analysis. It counts as functional, cell-based. The method in brief:
as §3

The test system of data set [11] is B16-F10. Nature of the data set: Induction of mitochondrial membrane potential loss in mouse B16F10 cells at 7.5 uM after 48 hrs by JC-1 dye based flow cytometry (reference value: 1.79%). It counts as functional. The method in brief:
as §2

A short description of data set [12]: Drug uptake in mouse B16F10 cells after 15 mins by fluorescence microscopic method. It counts as ADME, cell-based. The settings on record: b16-f10, 0.25 h. The method in brief:
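Live B16F10 cells incubated with the coumarin-labelled probe (10 μM among several concentrations) over a time course. Intracellular fluorescence imaged by fluorescence microscopy. Probe excitation/emission maxima 415/475 nm.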

The nature of data set [13]: Drug uptake in mouse B16F10 cell lysosomes at 4 uM after 1 hr by LysoTracker staining based confocal laser scanning microscopic method. It counts as ADME, subcellular, Lysosome. As to conditions: b16-f10, 1 h. The method in brief:
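Live B16F10 cells co-stained with the coumarin probe at 4 μM and LysoTracker Red, with DAPI nuclear counterstain. Imaged by confocal microscopy, probe visualized as green and lysosomes as red.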

Data set [14] concerns B16-F10. Nature of the data set: Induction of apoptosis in mouse B16F10 cells assessed as decrease in Bcl2 protein expression at 1.5 to 6 uM after 48 hrs by Western blot analysis. It counts as functional, cell-based. The gist of the method: as §3
Data set [15] is described as follows: Drug uptake in mouse B16F10 cells at 10 uM up to 240 mins mins by flow cytometry. It counts as ADME, cell-based. As to conditions: b16-f10, 4 h. The gist of the method:
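Live B16F10 cells incubated with 10 μM coumarin probe over a time course (0–120 min and beyond). Intracellular fluorescence intensity quantified by flow cytometry.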
A general note: In flow cytometry, cells or beads pass a laser one at a time.

In data set [16] the test system is B16-F10. Nature of the data set: Induction of mitochondrial membrane potential loss in mouse B16F10 cells at 1.5 to 6 uM after 48 hrs by JC-1 dye based flow cytometry. It counts as functional, cell-based. The method in brief:
as §2

The subject of data set [17] is B16-F10. Briefly: Induction of apoptosis in mouse B16F10 cells assessed as increase in Bax protein expression at 1.5 to 6 uM after 48 hrs by Western blot analysis. It counts as functional, cell-based. The method in brief:
as §3

Data set [18] relates to B16-F10. Briefly: Induction of apoptosis in mouse B16F10 cells assessed as increase in caspase-9 protein expression at 1.5 to 6 uM after 48 hrs by Western blot analysis. It counts as functional, cell-based. The gist of the method:
as §3

Data set [19] is described as follows: Drug uptake in mouse B16F10 cell mitochondria at 4 uM after 1 hr by MitoTracker dye based confocal laser scanning microscopic method. The settings on record: b16-f10, 1 h. It counts as ADME. The method in brief: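 Live B16F10 cells incubated 1 h with the coumarin probe at 4 μM together with MitoTracker. Imaged by confocal laser scanning microscopy with probe excitation at 415 nm (green) and MitoTracker […] at 579 nm (red). Colocalization read from overlay of the two channels.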

A short description of data set [20]: Drug uptake in mouse B16F10 cell nucleus at 4 uM after 1 hr by DAPI staining based confocal laser scanning microscopic method. The settings on record: b16-f10, 1 h. It counts as ADME, subcellular.
In data set [21] the test system is B16-F10. Briefly: Induction of apoptosis in mouse B16F10 cells assessed as increase in cytochrome-c protein expression at 1.5 to 6 uM after 48 hrs by Western blot analysis. It counts as functional, cell-based. The gist of the method:
as §3

For data set [22], the system named is B16-F10. Briefly: Induction of apoptosis in mouse B16F10 cells assessed as increase in caspase-3 protein expression at 1.5 to 6 uM after 48 hrs by Western blot analysis. It counts as functional, cell-based. The method in brief: as §3

Consider `C=C(C)[C@@H]1CC[C@]2(C(=O)O)CC[C@]3(C)[C@H](CC[C@@H]4[C@@]5(C)CC[C@H](O)[C@@](C)(COC(=O)CCCCCNC(=O)c6cc7ccc(N(CC)CC)cc7oc6=O)[C@@H]5CC[C@]43C)[C@@H]12`, for which the IC50 in data set [1] came to 79.7 µM; with MCF7, 37.8 µM; with B16-F10 [2], 12.3 µM.

For `CCN(CC)c1ccc2cc(C(=O)NCCNC(=O)CCC(=O)O)c(=O)oc2c1`, in data set [3], the Drug uptake result is given as “Not Active”. Further, in the data set on B16-F10 [2], the 50% inhibitory concentration (IC50) is > 100 µM.

Take `C=C(C)[C@@H]1CC[C@]2(C(=O)O)CC[C@]3(C)[C@H](CC[C@@H]4[C@@]5(C)CC[C@H](O)[C@@](C)(COC(=O)CCC(=O)NCCCCNC(=O)c6cc7ccc(N(CC)CC)cc7oc6=O)[C@@H]5CC[C@]43C)[C@@H]12`: the results for the IC50 (in data set [1]; in the data set on MCF7; with B16-F10 [2]) were 17.6 µM, 9.7 µM and 7.77 µM, respectively.

`C=C(C)[C@@H]1CC[C@]2(C(=O)O)CC[C@]3(C)[C@H](CC[C@@H]4[C@@]5(C)CC[C@H](O)[C@@](C)(COC(=O)CCC(=O)OCCOCCOCCOC(=O)c6cc7ccc(N(CC)CC)cc7oc6=O)[C@@H]5CC[C@]43C)[C@@H]12`: the results for the IC50 (in data set [1]; with MCF7; with B16-F10 [2]) were 19.4 µM, 24.2 µM and 30 µM, respectively.

Regarding `C=C(C)[C@@H]1CC[C@]2(C(=O)O)CC[C@]3(C)[C@H](CC[C@@H]4[C@@]5(C)CC[C@H](O)[C@@](C)(COC(=O)CCC(=O)OCCOCCOC(=O)c6cc7ccc(N(CC)CC)cc7oc6=O)[C@@H]5CC[C@]43C)[C@@H]12`, the IC50 turned out to be 21.4 µM in data set [1], 30.5 µM in the data set on MCF7 and 35.5 µM in the data set with B16-F10 [2].

In the case of `C=C(C)[C@@H]1CC[C@]2(C(=O)O)CC[C@]3(C)[C@H](CC[C@@H]4[C@@]5(C)CC[C@H](O)[C@@](C)(COC(=O)CCC(=O)OCCNC(=O)c6cc7ccc(N(CC)CC)cc7oc6=O)[C@@H]5CC[C@]43C)[C@@H]12`, the IC50 is 25.1 µM in data set [1], 18.1 µM in the data set with MCF7 and 10.5 µM in the data set with B16-F10 [2].

As to `C=C(C)[C@@H]1CC[C@]2(C(=O)O)CC[C@]3(C)[C@H](CC[C@@H]4[C@@]5(C)CC[C@H](O)[C@@](C)(COC(=O)CCC(=O)OCCOC(=O)c6cc7ccc(N(CC)CC)cc7oc6=O)[C@@H]5CC[C@]43C)[C@@H]12`, the figures for the IC50 (in data set [1]; in the data set with MCF7; with B16-F10 [2]) were 23.8 µM, 19.7 µM and 11.8 µM, respectively.

In the case of `COc1cccc2c1C(=O)c1c(O)c3c(c(O)c1C2=O)C[C@@](O)(C(=O)CO)C[C@@H]3O[C@H]1C[C@H](N)[C@H](O)[C@H](C)O1` [DOXORUBICIN], the IC50 was found to be 0.21 µM in data set [1], 0.15 µM in the data set with MCF7 and 0.19 µM in the data set with B16-F10 [2].

For `C=C(C)[C@@H]1CC[C@]2(C(=O)O)CC[C@]3(C)[C@H](CC[C@@H]4[C@@]5(C)CC[C@H](O)[C@@](C)(CO)[C@@H]5CC[C@]43C)[C@@H]12`, the results for the IC50 (in data set [1]; with MCF7; with B16-F10 [2]) were 31.5 µM, 20.8 µM and 24.5 µM, respectively. The Activity was 22.85% in the data set on B16-F10 [4], 42.87% in the data set on B16-F10 [5] and 10.57% with B16-F10 [11]. The outcome with B16-F10 [6], with B16-F10 [7], in the data set with B16-F10 [8], with B16-F10 [9] and in the data set with B16-F10 [10] was Active.

As for `C=C(C)[C@@H]1CC[C@]2(C(=O)O)CC[C@]3(C)[C@H](CC[C@@H]4[C@@]5(C)CC[C@H](O)[C@@](C)(COC(=O)CCC(=O)NCCNC(=O)c6cc7ccc(N(CC)CC)cc7oc6=O)[C@@H]5CC[C@]43C)[C@@H]12`, the Drug uptake entry in [12] is “Dose-dependent effect”; in data set [13], “Not Active”; in [15], “Active”; in [19], “Active”; in data set [20], “Not Active”. The IC50 turned out to be 11.7 µM in data set [1], 6.26 µM in the data set with MCF7 and 4.07 µM with B16-F10 [2]. Further, the outcome in the data set on B16-F10 [14], in the data set with B16-F10 [16], in the data set on B16-F10 [17], with B16-F10 [18], in the data set on B16-F10 [21] and in the data set on B16-F10 [22] was Active.

In the case of `C=C(C)[C@@H]1CC[C@]2(C(=O)O)CC[C@]3(C)[C@H](CC[C@@H]4[C@@]5(C)CC[C@H](O)[C@@](C)(COC(=O)CCCNC(=O)c6cc7ccc(N(CC)CC)cc7oc6=O)[C@@H]5CC[C@]43C)[C@@H]12`, the IC50 amounted to 27.8 µM in data set [1], 18.1 µM in the data set with MCF7 and 11.3 µM with B16-F10 [2].

On to `C=C(C)[C@@H]1CC[C@]2(C(=O)O)CC[C@]3(C)[C@H](CC[C@@H]4[C@@]5(C)CC[C@H](O)[C@@](C)(COC(=O)CCC(=O)NCCOC(=O)c6cc7ccc(N(CC)CC)cc7oc6=O)[C@@H]5CC[C@]43C)[C@@H]12`, for which the IC50 in data set [1] came to 24 µM; with MCF7, 19.9 µM; in the data set with B16-F10 [2] it was 11.5 µM.

For the compound `C=C(C)[C@@H]1CC[C@]2(C(=O)O)CC[C@]3(C)[C@H](CC[C@@H]4[C@@]5(C)CC[C@H](O)[C@@](C)(COC(=O)COCCOCCNC(=O)c6cc7ccc(N(CC)CC)cc7oc6=O)[C@@H]5CC[C@]43C)[C@@H]12`, the IC50 amounted to 10.8 µM in data set [1], 8.16 µM in the data set with MCF7 and 5.25 µM in the data set on B16-F10 [2].
